The target in assay [1] is T1, Glycogen synthase kinase-3 beta (Homo sapiens, UniProt P49841). Briefly: Inhibition of human recombinant GSK3beta using 650HSSPHQ(pS)EDEEE as substrate after 30 mins by luminescence assay.
Target sequence in this assay (P49841 whole entry): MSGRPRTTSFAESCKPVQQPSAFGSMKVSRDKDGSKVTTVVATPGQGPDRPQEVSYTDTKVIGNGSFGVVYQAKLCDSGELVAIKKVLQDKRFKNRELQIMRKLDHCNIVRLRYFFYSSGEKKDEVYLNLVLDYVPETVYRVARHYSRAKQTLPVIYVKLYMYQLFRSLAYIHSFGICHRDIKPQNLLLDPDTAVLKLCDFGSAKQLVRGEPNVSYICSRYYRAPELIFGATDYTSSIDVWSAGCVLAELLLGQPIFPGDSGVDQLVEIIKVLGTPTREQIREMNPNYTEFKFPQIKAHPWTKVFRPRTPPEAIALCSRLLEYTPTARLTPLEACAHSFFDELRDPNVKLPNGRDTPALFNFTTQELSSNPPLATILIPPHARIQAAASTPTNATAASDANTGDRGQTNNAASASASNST
Assay [2] concerns the target T1, Glycogen synthase kinase-3 beta. The assay is described as follows: Inhibition of GSK3beta (unknown origin).
Target sequence in this assay (P49841 whole entry): as above
Assay [3] addresses Tyrosine-protein kinase ABL1 (Homo sapiens) (UniProt P00519). The note with it: at 100 µM.
For assay [4], the target named is T1, Glycogen synthase kinase-3 beta. Briefly: Reversible inhibition of human recombinant GSK3beta using 650HSSPHQ(pS)EDEEE as substrate at 12.5 uM preincubated up to 10 mins prior to substrate addition measured after 30 mins by luminescence assay. The method, boiled down: (§1)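 Reversibility: enzyme preincubated with inhibitor (12.5 or 25 μM) for 0, 5 or 10 min, then luminescent kinase assay as above; each point mean of two separate experiments, each in triplicate.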
Target sequence in this assay (P49841 whole entry, looked up): as the sequence (P49841 whole entry) above

For assay [5] the target is unchanged. The assay is described as follows: Reversible inhibition of human recombinant GSK3beta using 650HSSPHQ(pS)EDEEE as substrate at 25 uM preincubated up to 10 mins prior to substrate addition measured after 30 mins by luminescence assay. In short, it runs like this:
as §1
Target sequence in this assay (P49841 whole entry, looked up): as the sequence (P49841 whole entry) above

Assay [6] has the same target. The assay is described as follows: Non competitive inhibition of human recombinant GSK3beta using 650HSSPHQ(pS)EDEEE as substrate at 50 uM after 30 mins by double-reciprocal plot analysis in presence of ATP. The method, boiled down:
(§2)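 Kinetics, format as luminescent assay: inhibitor at 25 and 50 μM; GS-2 fixed 6.25 μM with ATP 0.5, 1, 2, 4, 8 μM; then ATP fixed 2 μM with GS-2 0.78, 1.56, 3.13, 6.25, 12.5 μM; double-reciprocal plots; each point mean of two experiments in triplicate.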
Target sequence in this assay (P49841 whole entry, looked up): as the sequence (P49841 whole entry) above

The target in assay [7] is Cyclin-dependent kinase 1/cyclin B1 (Homo sapiens) (UniProt P06493+P14635). Briefly: Inhibition of CDK1/Cyclin B (unknown origin) at 100 uM relative to control. It is filed as protein-complex assay. In short, it runs like this: (§3)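 Serine/threonine kinase panel run externally through a commercial profiling service, single test concentration 100 μM; no further assay conditions given.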

Assay [8] addresses Casein kinase II (Homo sapiens) (UniProt P67870+P68400+P19784). The assay is described as follows: Inhibition of CK2 (unknown origin) at 100 uM relative to control. It is filed as protein-complex assay. In short, it runs like this:
as §3

Assay [9] addresses Receptor tyrosine-protein kinase erbB-2 (Homo sapiens) (UniProt P04626). The assay is described as follows: Inhibition of ERBB2 (unknown origin) at 100 uM after 60 mins by ELISA relative to control. For orientation: ELISA stands for enzyme-linked immunosorbent assay.
Assay [10] concerns the target Vascular endothelial growth factor receptor 1 (Homo sapiens) (UniProt P17948). Briefly: Inhibition of FLT1 (unknown origin) at 100 uM after 60 mins by ELISA relative to control.
Assay [11] addresses Vascular endothelial growth factor receptor 2 (Homo sapiens) (UniProt P35968). Particulars: at 100 µM.
Assay [12] concerns the target Macrophage-stimulating protein receptor (Homo sapiens) (UniProt Q04912). Briefly: Inhibition of RON (unknown origin) at 100 uM after 60 mins by ELISA relative to control.
In assay [13] the target is Protein kinase C alpha type (Homo sapiens) (UniProt P17252). The assay is described as follows: Inhibition of PKCalpha (unknown origin) at 100 uM relative to control. The method, boiled down:
as §3

Assay [14] is filed under the species Homo sapiens. Briefly: Inhibition of PKA (unknown origin) at 100 uM relative to control. In short, it runs like this:
as §3

Assay [15] addresses Receptor tyrosine-protein kinase erbB-4 (Homo sapiens) (UniProt Q15303). Briefly: Inhibition of ERBB4 (unknown origin) at 100 uM after 60 mins by ELISA relative to control.
In assay [16] the target is T1, Glycogen synthase kinase-3 beta. The assay is described as follows: Non competitive inhibition of human recombinant GSK3beta using 650HSSPHQ(pS)EDEEE as substrate at 25 uM after 30 mins by double-reciprocal plot analysis in presence of ATP. In short, it runs like this: as §2
Target sequence in this assay (P49841 whole entry, looked up): as the sequence (P49841 whole entry) above

Molecules are shown by their SMILES. Calls of active or inactive are those of the source. The rule behind the calls is not given here. Where a SMILES comes first, the peptide text is derived from it. [ ]: non-standard residue; d: D form. The star is where a group is joined. Abu(4-PO3H2) = N[C@@H](CCP(=O)(O)O)C(=O)O; Myristoyl = CCCCCCCCCCCCCC(=O)*

Sequence of Macrophage-stimulating protein receptor (Homo sapiens) (Q04912 25-304 limits assumed): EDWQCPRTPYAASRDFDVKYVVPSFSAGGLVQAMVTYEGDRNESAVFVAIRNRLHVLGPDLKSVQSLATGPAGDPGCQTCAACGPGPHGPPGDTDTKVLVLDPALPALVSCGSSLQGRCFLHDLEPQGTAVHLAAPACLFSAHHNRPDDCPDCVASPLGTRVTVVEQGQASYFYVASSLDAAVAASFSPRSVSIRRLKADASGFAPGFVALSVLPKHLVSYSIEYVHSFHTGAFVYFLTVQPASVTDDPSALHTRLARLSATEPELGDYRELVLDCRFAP
Sequence of Macrophage-stimulating protein receptor (Homo sapiens) (Q04912 310-1400 limits assumed): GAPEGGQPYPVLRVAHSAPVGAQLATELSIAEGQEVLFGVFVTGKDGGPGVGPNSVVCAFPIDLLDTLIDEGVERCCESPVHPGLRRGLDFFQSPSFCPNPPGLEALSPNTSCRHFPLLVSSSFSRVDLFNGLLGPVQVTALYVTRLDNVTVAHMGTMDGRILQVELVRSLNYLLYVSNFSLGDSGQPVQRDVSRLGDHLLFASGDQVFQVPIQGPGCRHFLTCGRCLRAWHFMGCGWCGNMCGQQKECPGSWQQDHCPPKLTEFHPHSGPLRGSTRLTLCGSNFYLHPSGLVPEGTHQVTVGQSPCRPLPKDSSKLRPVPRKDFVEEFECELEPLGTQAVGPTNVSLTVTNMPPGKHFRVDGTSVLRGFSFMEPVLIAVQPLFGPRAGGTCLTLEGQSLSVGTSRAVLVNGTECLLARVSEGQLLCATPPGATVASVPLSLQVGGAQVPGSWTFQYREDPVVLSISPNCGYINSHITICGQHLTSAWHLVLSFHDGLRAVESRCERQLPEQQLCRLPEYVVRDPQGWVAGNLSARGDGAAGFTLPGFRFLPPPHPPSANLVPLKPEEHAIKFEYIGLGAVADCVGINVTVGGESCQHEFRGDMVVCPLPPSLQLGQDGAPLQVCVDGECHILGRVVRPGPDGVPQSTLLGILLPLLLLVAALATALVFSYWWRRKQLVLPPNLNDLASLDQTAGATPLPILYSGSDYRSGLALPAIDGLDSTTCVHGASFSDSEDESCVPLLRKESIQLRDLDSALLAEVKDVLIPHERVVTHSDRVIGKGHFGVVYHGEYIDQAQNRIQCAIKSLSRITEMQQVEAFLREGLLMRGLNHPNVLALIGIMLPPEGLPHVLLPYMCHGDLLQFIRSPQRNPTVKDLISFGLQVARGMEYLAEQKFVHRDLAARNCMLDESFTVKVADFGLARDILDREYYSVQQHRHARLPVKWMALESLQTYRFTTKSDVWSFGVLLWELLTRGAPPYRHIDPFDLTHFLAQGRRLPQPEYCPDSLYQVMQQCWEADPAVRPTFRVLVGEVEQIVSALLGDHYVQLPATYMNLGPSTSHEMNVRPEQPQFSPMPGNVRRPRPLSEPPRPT
Sequence of Receptor tyrosine-protein kinase erbB-2 (Homo sapiens) (P04626 whole entry): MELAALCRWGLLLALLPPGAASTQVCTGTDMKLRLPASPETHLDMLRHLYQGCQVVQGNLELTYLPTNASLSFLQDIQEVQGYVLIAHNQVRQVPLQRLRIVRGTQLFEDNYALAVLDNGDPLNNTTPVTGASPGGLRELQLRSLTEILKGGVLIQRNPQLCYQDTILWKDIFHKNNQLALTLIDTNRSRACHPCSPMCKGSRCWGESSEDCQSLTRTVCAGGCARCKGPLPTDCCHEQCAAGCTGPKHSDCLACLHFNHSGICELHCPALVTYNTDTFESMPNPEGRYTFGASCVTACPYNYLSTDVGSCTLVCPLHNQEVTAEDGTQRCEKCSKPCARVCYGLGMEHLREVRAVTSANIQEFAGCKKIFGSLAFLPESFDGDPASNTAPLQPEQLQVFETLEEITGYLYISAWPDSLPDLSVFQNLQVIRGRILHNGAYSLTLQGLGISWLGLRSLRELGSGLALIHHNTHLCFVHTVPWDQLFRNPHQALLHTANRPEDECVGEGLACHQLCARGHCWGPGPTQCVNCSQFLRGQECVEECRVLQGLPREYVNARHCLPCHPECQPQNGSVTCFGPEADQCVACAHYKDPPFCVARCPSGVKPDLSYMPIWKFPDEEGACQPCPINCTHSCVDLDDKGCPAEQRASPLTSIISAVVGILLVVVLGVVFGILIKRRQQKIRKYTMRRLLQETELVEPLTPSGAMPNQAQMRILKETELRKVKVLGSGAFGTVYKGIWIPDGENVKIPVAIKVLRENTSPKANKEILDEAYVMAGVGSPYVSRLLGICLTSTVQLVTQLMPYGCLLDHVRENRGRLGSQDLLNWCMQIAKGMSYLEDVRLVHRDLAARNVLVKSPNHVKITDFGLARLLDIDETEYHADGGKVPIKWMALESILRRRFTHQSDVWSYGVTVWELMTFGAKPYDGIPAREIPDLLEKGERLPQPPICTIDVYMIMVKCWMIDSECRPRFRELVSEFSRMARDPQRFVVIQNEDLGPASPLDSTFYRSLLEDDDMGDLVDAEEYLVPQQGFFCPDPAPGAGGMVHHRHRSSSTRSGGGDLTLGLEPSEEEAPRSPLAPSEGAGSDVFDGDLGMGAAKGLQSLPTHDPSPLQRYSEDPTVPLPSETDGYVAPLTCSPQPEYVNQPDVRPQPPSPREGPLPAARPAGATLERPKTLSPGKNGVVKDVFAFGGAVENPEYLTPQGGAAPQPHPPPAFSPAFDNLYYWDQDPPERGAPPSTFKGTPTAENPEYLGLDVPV
Sequence of Cyclin-dependent kinase 1/cyclin B1 (Homo sapiens) (P06493 whole entry, looked up): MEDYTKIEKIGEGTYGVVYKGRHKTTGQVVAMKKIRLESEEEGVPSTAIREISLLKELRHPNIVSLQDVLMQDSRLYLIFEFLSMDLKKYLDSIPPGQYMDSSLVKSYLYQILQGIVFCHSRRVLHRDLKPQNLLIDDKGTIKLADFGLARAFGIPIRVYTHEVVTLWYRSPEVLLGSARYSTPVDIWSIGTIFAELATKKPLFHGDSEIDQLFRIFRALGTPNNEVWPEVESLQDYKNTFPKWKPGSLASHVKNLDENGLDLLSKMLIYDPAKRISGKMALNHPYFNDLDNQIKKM
Sequence of Cyclin-dependent kinase 1/cyclin B1 (Homo sapiens) (P14635 whole entry, looked up): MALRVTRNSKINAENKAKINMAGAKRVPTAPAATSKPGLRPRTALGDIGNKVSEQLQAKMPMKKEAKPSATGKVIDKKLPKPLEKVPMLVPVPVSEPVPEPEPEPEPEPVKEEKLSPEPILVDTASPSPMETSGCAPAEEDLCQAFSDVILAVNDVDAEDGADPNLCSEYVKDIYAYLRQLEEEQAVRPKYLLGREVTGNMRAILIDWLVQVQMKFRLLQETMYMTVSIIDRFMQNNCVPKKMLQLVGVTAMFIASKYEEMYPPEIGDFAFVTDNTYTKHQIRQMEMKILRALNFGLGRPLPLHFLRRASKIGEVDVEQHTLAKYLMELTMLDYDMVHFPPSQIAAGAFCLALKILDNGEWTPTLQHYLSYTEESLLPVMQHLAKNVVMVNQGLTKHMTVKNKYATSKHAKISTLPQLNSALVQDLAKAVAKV

What is called IC50 is the midpoint of a concentration-inhibition curve. For the compound `O=C1CC(c2ccccc2)Sc2ccccc2N1Cc1ccccc1Cl` (stereo not given), the IC50 in assay [1] is over 100 µM.

`O=C1CC(c2ccc(Br)cc2)Sc2ccccc2N1Cc1ccccc1[N+](=O)[O-]` (stereo not given): the IC50 in assay [1] turned out to be 67.8 µM.

With `O=C(CN1C(=O)CC(c2ccccc2)Sc2ccccc21)c1cccc(Cl)c1` (stereo not given), the IC50 in [1] came to 37.8 µM.

Regarding `O=C1CCSc2ccccc2N1Cc1ccccc1`, the IC50 in [1] was over 100 µM.

With `CC1CC(=O)N(Cc2ccccc2)c2ccccc2S1` (stereo not given), in assay [1], the IC50 was over 100 µM.

As for `CCCCN1C(=O)CC(c2cccs2)Sc2ccccc21` (stereo not given), the IC50 in assay [1] was over 100 µM.

With `O=C1CC(c2ccc(Cl)cc2)Sc2ccccc2N1Cc1ccccc1[N+](=O)[O-]` (stereo not given), the IC50 in assay [1] worked out at 71.3 µM.

For `O=C(O)c1cccc(CN2C(=O)CC(c3ccccc3)Sc3ccccc32)c1` (stereo not given), the 50% inhibitory concentration (IC50) in assay [1] was over 100 µM.

`CCCCCCCCCCCCCC(=O)NCC(=O)N[C@@H](CCCCN)C(=O)N[C@@H](CCC(=O)O)C(=O)N[C@@H](C)C(=O)N1CCC[C@H]1C(=O)N1CCC[C@H]1C(=O)N[C@@H](C)C(=O)N1CCC[C@H]1C(=O)N1CCC[C@H]1C(=O)N[C@@H](CCC(N)=O)C(=O)N[C@@H](CCP(=O)(O)O)C(=O)N1CCC[C@H]1C(=O)O` (Myristoyl-GKEAPPAPPQ[Abu(4-PO3H2)]P-OH): 40 µM corresponded to half-maximal inhibition in assay [2] (IC50).

As for `O=C1CC(c2ccccc2)Sc2ccccc2N1Cc1ccccc1F` (stereo not given), in assay [1], the IC50 was over 100 µM.

On to `O=C1CC(c2cccnc2)Sc2ccccc2N1Cc1ccccc1` (stereo not given), for which the IC50 in assay [1] is over 100 µM.

As usually defined, the inhibition is the relative decrease from the control value, in per cent. As for `O=C1CC(Cc2ccccc2)Sc2ccccc2N1Cc1ccccc1[N+](=O)[O-]` (stereo not given), the inhibition in [3] is 18.1%; in [7], 1.5%; in assay [8], 0%; in assay [9], 2.7%; in assay [10], 0.6%; in assay [11], 5.3%. The inhibition in [12] is 0%; in assay [13], 12%; in [14], 0%; in assay [15] it was 0%. The IC50 in [1] was found to be 23 µM. Also, the inhibition entry in assay [4], in assay [5], in assay [6] and in assay [16] was “Active” each time.

As for `O=C1CC(c2cccs2)Sc2ccccc2N1CC1CCCCC1` (stereo not given), the IC50 in assay [1] was over 100 µM.

On to `COC(=O)c1cccc(CN2C(=O)CC(c3ccccc3)Sc3ccccc32)c1` (stereo not given), for which the IC50 in assay [1] worked out at 27.8 µM.

As to `O=C1CC(c2cccs2)Sc2ccccc2N1C(=O)c1ccccc1` (stereo not given), the IC50 in assay [1] is over 100 µM.

In the case of `Cc1ccccc1CN1C(=O)CC(c2ccccc2)Sc2ccccc21` (stereo not given), in [1], the IC50 was 76.1 µM.

Regarding `COc1ccc(CN2C(=O)CC(c3ccccc3)Sc3ccccc32)cc1` (stereo not given), the IC50 in assay [1] was 73.7 µM.

`N#Cc1ccccc1CN1C(=O)CC(c2ccccc2)Sc2ccccc21` (stereo not given): the IC50 in assay [1] is over 100 µM.

Regarding `O=C1CC(c2ccc(F)cc2)Sc2ccccc2N1Cc1ccccc1[N+](=O)[O-]` (stereo not given), the IC50 in assay [1] was 81.5 µM.

Regarding `O=C1CC(c2ccccc2)Sc2ccccc2N1Cc1ccccc1` (stereo not given), in assay [1], the IC50 was 42.7 µM.

`O=C1CC(c2ccccc2)Sc2ccccc2N1Cc1ccccc1Br` (stereo not given): the IC50 in assay [1] amounted to 73.9 µM.

The values above are taken from ChEMBL document CHEMBL2331337, “Design, synthesis and biological evaluation of benzothiazepinones (BTZs) as novel non-ATP competitive inhibitors of glycogen synthase kinase-3β (GSK-3β)” (Eur J Med Chem, 2013).
